From ChEMBL document CHEMBL4339192, “De Novo Designed Amphipathic α-Helical Antimicrobial Peptides Incorporating Dab and Dap Residues on the Polar Face To Treat the Gram-Negative Pathogen, Acinetobacter baumannii” (J Med Chem, 2019)
Values after ≈ are worked out from the molar mass of the structure shown. Where a SMILES comes first, the peptide text is derived from it. [ ]: non-standard residue; d: D form. Dab = NCC[C@H](N)C(=O)O

Legend:
Acinetobacter baumannii [1] = experiment: Antibacterial activity against Acinetobacter baumannii isolate 952654 measured after 24 hrs by microtiter dilution method; assay type: functional; conditions: isolate 952654, 24 h
Procedure, shortened: (§1)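 Broth microdilution in Mueller-Hinton (MH) medium. […] Plates were incubated 24 h at 37 °C. MIC was the lowest peptide concentration that inhibited growth, based on three sets of replicates.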

[2] = Therapeutic index, ratio of HC50 for human RBC to MIC for polymyxin B/colistin-resistant Acinetobacter baumannii M89953; assay type: toxicity; conditions: human red blood cells, read-out: TI
Procedure, shortened: (§2)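 T.I. = HC50/MIC. For HC50, peptide (quantified by amino acid analysis) was two-fold serially diluted over 12 concentrations up to 1000 μg/mL. It was incubated with 1% fresh human erythrocytes in PBS, pH 7.4, for 18 h at 37 °C. After 800g centrifugation, hemoglobin was read at 570 nm against water (100%) and no-peptide (0%) controls. HC50 came from a lysis-versus-concentration plot, average of 3 replicates.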

Acinetobacter baumannii [3] = experiment: Antibacterial activity against Acinetobacter baumannii isolate 1021371 measured after 24 hrs by microtiter dilution method; assay type: functional; conditions: isolate 1021371, 24 h; procedure, shortened: as §1
Acinetobacter baumannii [4] = experiment: Antibacterial activity against Acinetobacter baumannii isolate 961997 measured after 24 hrs by microtiter dilution method; assay type: functional; conditions: isolate 961997, 24 h; procedure, shortened: as §1
Acinetobacter baumannii [5] = experiment: Antibacterial activity against Acinetobacter baumannii isolate 977751 measured after 24 hrs by microtiter dilution method; assay type: functional; conditions: isolate 977751, 24 h; procedure, shortened: as §1
Acinetobacter baumannii [6] = experiment: Antibacterial activity against Acinetobacter baumannii isolate 963659 measured after 24 hrs by microtiter dilution method; assay type: functional; conditions: isolate 963659, 24 h; procedure, shortened: as §1
Acinetobacter baumannii [7] = experiment: Antibacterial activity against polymyxin B/colistin-resistant Acinetobacter baumannii M89941 measured after 24 hrs by microtiter dilution method; assay type: functional; conditions: M89941, 24 h; procedure, shortened: as §1
Acinetobacter baumannii [8] = experiment: Antibacterial activity against Acinetobacter baumannii isolate 9383370 measured after 24 hrs by microtiter dilution method; assay type: functional; conditions: isolate 9383370, 24 h; procedure, shortened: as §1
Acinetobacter baumannii [9] = experiment: Antibacterial activity against Acinetobacter baumannii isolate 1002956 measured after 24 hrs by microtiter dilution method; assay type: functional; conditions: isolate 1002956, 24 h; procedure, shortened: as §1
Acinetobacter baumannii [10] = experiment: Antibacterial activity against Acinetobacter baumannii isolate 1010282 measured after 24 hrs by microtiter dilution method; assay type: functional; conditions: isolate 1010282, 24 h; procedure, shortened: as §1
[11] = Therapeutic index, ratio of HC50 for human RBC to MIC for polymyxin B/colistin-resistant Acinetobacter baumannii M89955; assay type: toxicity; conditions: human red blood cells, read-out: TI; procedure, shortened: as §2
Acinetobacter baumannii [12] = experiment: Antibacterial activity against polymyxin B/colistin-resistant Acinetobacter baumannii M89953 measured after 24 hrs by microtiter dilution method; assay type: functional; conditions: M89953, 24 h; procedure, shortened: as §1
Acinetobacter baumannii [13] = experiment: Antibacterial activity against Acinetobacter baumannii isolate 1007660 measured after 24 hrs by microtiter dilution method; assay type: functional; conditions: isolate 1007660, 24 h; procedure, shortened: as §1
Acinetobacter baumannii [14] = experiment: Antibacterial activity against Acinetobacter baumannii isolate 968886 measured after 24 hrs by microtiter dilution method; assay type: functional; conditions: isolate 968886, 24 h; procedure, shortened: as §1
Acinetobacter baumannii [15] = experiment: Antibacterial activity against Acinetobacter baumannii isolate 963618 measured after 24 hrs by microtiter dilution method; assay type: functional; conditions: isolate 963618, 24 h; procedure, shortened: as §1
Acinetobacter baumannii [16] = experiment: Antibacterial activity against Acinetobacter baumannii isolate 1035794 measured after 24 hrs by microtiter dilution method; assay type: functional; conditions: isolate 1035794, 24 h; procedure, shortened: as §1
Acinetobacter baumannii [17] = experiment: Antibacterial activity against polymyxin B/colistin-resistant Acinetobacter baumannii M89955 measured after 24 hrs by microtiter dilution method; assay type: functional; conditions: M89955, 24 h; procedure, shortened: as §1
Acinetobacter baumannii [18] = experiment: Antibacterial activity against Acinetobacter baumannii isolate 964304 measured after 24 hrs by microtiter dilution method; assay type: functional; conditions: isolate 964304, 24 h; procedure, shortened: as §1
Acinetobacter baumannii [19] = experiment: Antibacterial activity against Acinetobacter baumannii isolate 1010245 measured after 24 hrs by microtiter dilution method; assay type: functional; conditions: isolate 1010245, 24 h; procedure, shortened: as §1
Acinetobacter baumannii [20] = experiment: Antibacterial activity against Acinetobacter baumannii isolate 1018887 measured after 24 hrs by microtiter dilution method; assay type: functional; conditions: isolate 1018887, 24 h; procedure, shortened: as §1
Acinetobacter baumannii [21] = experiment: Antibacterial activity against polymyxin B/colistin-resistant Acinetobacter baumannii M89949 measured after 24 hrs by microtiter dilution method; assay type: functional; conditions: M89949, 24 h; procedure, shortened: as §1
Acinetobacter baumannii [22] = experiment: Antibacterial activity against Acinetobacter baumannii isolate 1035166 measured after 24 hrs by microtiter dilution method; assay type: functional; conditions: isolate 1035166, 24 h; procedure, shortened: as §1
Acinetobacter baumannii [23] = experiment: Antibacterial activity against Acinetobacter baumannii isolate 1001611 measured after 24 hrs by microtiter dilution method; assay type: functional; conditions: isolate 1001611, 24 h; procedure, shortened: as §1
[24] = Therapeutic index, ratio of HC50 for human RBC to MIC for polymyxin B/colistin-resistant Acinetobacter baumannii M89951; assay type: toxicity; conditions: human red blood cells, read-out: TI; procedure, shortened: as §2
Acinetobacter baumannii [25] = experiment: Antibacterial activity against Acinetobacter baumannii 649 measured after 24 hrs in presence of 25% human serum by microtiter dilution method; assay type: functional; conditions: Acinetobacter baumannii, 649, 24 h
Procedure, shortened: (§3)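 Blood strain 649 was tested by MH broth microdilution with and without 25% (v/v) human serum added to the medium. The test used a final inoculum of 5 × 10^5 cfu/mL and incubation at 37 °C. The ratio is the MIC in serum over the MIC in MH alone.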

[26] = Hemolytic activity against human RBC measured after 18 hrs by spectrophotometric method; assay type: ADME, cell-based, Erythrocyte; conditions: human red blood cells (erythrocytes)
Procedure, shortened: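 Peptide (amount by amino acid analysis), two-fold serial dilutions at 12 concentrations up to 1000 μg/mL, with 1% human erythrocytes in PBS pH 7.4, 37 °C, 18 h. Unlysed cells removed by centrifugation (800g); hemoglobin read at 570 nm. Water-lysed cells = 100%, no-peptide cells = 0%. HC50 from plot of % lysis vs concentration (μM), average of 3 replicates.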

[27] = Therapeutic index, ratio of HC50 for human RBC to MIC for polymyxin B/colistin-resistant Acinetobacter baumannii M89952; assay type: toxicity; conditions: human red blood cells, read-out: TI; procedure, shortened: as §2
[28] = Therapeutic index, ratio of HC50 for human RBC to MIC for polymyxin B/colistin-resistant Acinetobacter baumannii M89949; assay type: toxicity; conditions: human red blood cells, read-out: TI; procedure, shortened: as §2
Acinetobacter baumannii [29] = experiment: Ratio of MIC for Acinetobacter baumannii 649 measured in presence of 25% human serum to MIC for Acinetobacter baumannii 649 in absence of 25% human serum; assay type: functional; procedure, shortened: as §3
Acinetobacter baumannii [30] = experiment: Antibacterial activity against Acinetobacter baumannii isolate 965463 measured after 24 hrs by microtiter dilution method; assay type: functional; conditions: isolate 965463, 24 h; procedure, shortened: as §1
Acinetobacter baumannii [31] = experiment: Antibacterial activity against Acinetobacter baumannii isolate 981650 measured after 24 hrs by microtiter dilution method; assay type: functional; conditions: isolate 981650, 24 h; procedure, shortened: as §1
Acinetobacter baumannii [32] = experiment: Antibacterial activity against polymyxin B/colistin-resistant Acinetobacter baumannii M89963 measured after 24 hrs by microtiter dilution method; assay type: functional; conditions: M89963, 24 h; procedure, shortened: as §1
Acinetobacter baumannii [33] = experiment: Antibacterial activity against Acinetobacter baumannii 649 measured after 24 hrs by microtiter dilution method; assay type: functional; conditions: Acinetobacter baumannii, 649, 24 h; procedure, shortened: as §1
Acinetobacter baumannii [34] = experiment: Antibacterial activity against polymyxin B/colistin-resistant Acinetobacter baumannii M89951 measured after 24 hrs by microtiter dilution method; assay type: functional; conditions: M89951, 24 h; procedure, shortened: as §1
[35] = Therapeutic index, ratio of HC50 for human RBC to MIC for polymyxin B/colistin-resistant Acinetobacter baumannii M89941; assay type: toxicity; conditions: human red blood cells, read-out: TI; procedure, shortened: as §2
Acinetobacter baumannii [36] = experiment: Antibacterial activity against polymyxin B/colistin-resistant Acinetobacter baumannii M89952 measured after 24 hrs by microtiter dilution method; assay type: functional; conditions: M89952, 24 h; procedure, shortened: as §1
[37] = Therapeutic index, ratio of HC50 for human RBC to MIC for polymyxin B/colistin-resistant Acinetobacter baumannii M89963; assay type: toxicity; conditions: human red blood cells, read-out: TI; procedure, shortened: as §2
Acinetobacter baumannii [38] = experiment: Antibacterial activity against Acinetobacter baumannii isolate 1017395 measured after 24 hrs by microtiter dilution method; assay type: functional; conditions: isolate 1017395, 24 h; procedure, shortened: as §1

With `CC(=O)N[C@H](CCCCN)C(=O)N[C@H](CC(C)C)C(=O)N[C@@H](CCN)C(=O)N[C@H](CO)C(=O)N[C@H](CC(C)C)C(=O)N[C@H](CC(C)C)C(=O)N[C@@H](CCN)C(=O)N[C@@H](C(=O)N[C@H](CC(C)C)C(=O)N[C@H](CO)C(=O)N[C@@H](CCN)C(=O)N[C@H](C)C(=O)N[C@H](C)C(=O)N[C@H](C)C(=O)N[C@H](C)C(=O)N[C@H](C)C(=O)N[C@H](CC(C)C)C(=O)N[C@@H](CCN)C(=O)N[C@@H](C(=O)N[C@H](CC(C)C)C(=O)N[C@H](CC(C)C)C(=O)N[C@@H](CCN)C(=O)N[C@H](C)C(=O)N[C@H](CC(C)C)C(=O)N[C@H](CO)C(=O)N[C@@H](CCN)C(N)=O)[C@H](C)O)[C@H](C)O` (Ac-[dK][dL][Dab][dS][dL][dL][Dab][dT][dL][dS][Dab][dA][dA][dA][dA][dA][dL][Dab][dT][dL][dL][Dab][dA][dL][dS][Dab]-NH2) the MIC (Acinetobacter baumannii [1]) was 0.8 µM (≈ 2.07 µg/mL), the selectivity ratio [2] was 8.6 and the MIC (Acinetobacter baumannii [3]) was 0.8 µM (≈ 2.07 µg/mL). For the same compound, the MIC (Acinetobacter baumannii [4]) was 0.8 µM (≈ 2.07 µg/mL), the MIC (Acinetobacter baumannii [5]) was 3.1 µM (≈ 8.01 µg/mL) and the MIC (Acinetobacter baumannii [6]) was 0.4 µM (≈ 1.03 µg/mL). It also gave an MIC (Acinetobacter baumannii [7]) of 1.5 µM (≈ 3.87 µg/mL), an MIC (Acinetobacter baumannii [8]) of 1.5 µM (≈ 3.87 µg/mL) and an MIC (Acinetobacter baumannii [9]) of 0.8 µM (≈ 2.07 µg/mL). The MIC (Acinetobacter baumannii [10]) was 0.8 µM (≈ 2.07 µg/mL), the selectivity ratio [11] was 8.6 and the MIC (Acinetobacter baumannii [12]) was 0.8 µM (≈ 2.07 µg/mL). For the same compound, the MIC (Acinetobacter baumannii [13]) was 0.8 µM (≈ 2.07 µg/mL), the MIC (Acinetobacter baumannii [14]) was 0.8 µM (≈ 2.07 µg/mL) and the MIC (Acinetobacter baumannii [15]) was 0.8 µM (≈ 2.07 µg/mL). The MIC (Acinetobacter baumannii [16]) was 0.8 µM (≈ 2.07 µg/mL), the MIC (Acinetobacter baumannii [17]) was 0.8 µM (≈ 2.07 µg/mL) and the MIC (Acinetobacter baumannii [18]) was 1.5 µM (≈ 3.87 µg/mL). The MIC (Acinetobacter baumannii [19]) was 0.8 µM (≈ 2.07 µg/mL), the MIC (Acinetobacter baumannii [20]) was 0.5 µM (≈ 1.29 µg/mL) and the MIC (Acinetobacter baumannii [21]) was 0.8 µM (≈ 2.07 µg/mL). The MIC (Acinetobacter baumannii [22]) was 0.8 µM (≈ 2.07 µg/mL), the MIC (Acinetobacter baumannii [23]) was 0.8 µM (≈ 2.07 µg/mL) and the selectivity ratio [24] was 8.6. It also gave an MIC (Acinetobacter baumannii [25]) of 3 µM, an HC50 at 18 h [26] of 7.7 µM and a selectivity ratio [27] of 8.6. For the same compound, the selectivity ratio [28] was 8.6, the Ratio (Acinetobacter baumannii [29]) was 4 and the MIC (Acinetobacter baumannii [30]) was 0.8 µM (≈ 2.07 µg/mL). For the same compound, the MIC (Acinetobacter baumannii [31]) was 0.4 µM (≈ 1.03 µg/mL), the MIC (Acinetobacter baumannii [32]) was 0.8 µM (≈ 2.07 µg/mL) and the MIC (Acinetobacter baumannii [33]) was 0.8 µM (≈ 2.07 µg/mL). It also gave an MIC (Acinetobacter baumannii [34]) of 0.8 µM (≈ 2.07 µg/mL), a selectivity ratio [35] of 8.6 and an MIC (Acinetobacter baumannii [36]) of 0.8 µM (≈ 2.07 µg/mL). For the same compound, the selectivity ratio [37] was 8.6 and the MIC (Acinetobacter baumannii [38]) was 0.8 µM (≈ 2.07 µg/mL).
